CHO-K1 Ca ag = counter-screen for M1 agonists: effect in parental CHO-K1 cells | Fluo-8 calcium fluorescence; scaled to maximal ATP response, vehicle zero | activation, % at 3 µM | actives 0.48% (n = 360,000) | AID 602248, 2012; in the data active = activation above about 15%;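 also: untransfected CHO-K1 host cells lacking M1 receptor as counterscreen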
CHO-K1 Ca antag = nonselective inhibitor or artifact in parental CHO-K1 cells | ATP-induced calcium, Fluo-8 fluorescence | AID 602250 | inhibition, % at 3 µM | actives 0.6% (n = 360,000);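 active = inhibition above a per-plate cutoff, the plate's mean sample inhibition plus 3 SD, cut at about 24% in these data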
CHO-K1 Ca PAM = nonselective calcium activators in parental CHO-K1 cells, primary screen, counter-screen for M1 PAM project, cell-based, Fluo-8 calcium fluorescence, full deck, 1536-well; ATP EC20; 0% at ATP EC20, 100% at ATP max; activation, % at 3 µM; actives 0.02% (n = 360,000); AID 602247, 2012;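 active = activation above the run cutoff, the mean activation of all test compounds plus 3 SD, cut at about 40% in these data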;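 also: peak over basal fluorescence ratio in a 140 s read after ATP addition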
TRPML3 agonist = human TRPML3 channel agonists, primary screen, cell-based, HEK293 TRPML3-YFP, Fluo-8 calcium fluorescence, 3 µM | Mucolipin-3 (Homo sapiens), Q8TDD5 | 100% = the carbachol control signal | activation, % at 3 µM | actives 0.29% (n = 220,000) | AID 1448, 2008;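 active = activation above its plate's cutoff, the mean activation of the plate's test wells plus 3 SD, cut at about 12% in these data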
Target sequence (Q8TDD5 whole entry, looked up): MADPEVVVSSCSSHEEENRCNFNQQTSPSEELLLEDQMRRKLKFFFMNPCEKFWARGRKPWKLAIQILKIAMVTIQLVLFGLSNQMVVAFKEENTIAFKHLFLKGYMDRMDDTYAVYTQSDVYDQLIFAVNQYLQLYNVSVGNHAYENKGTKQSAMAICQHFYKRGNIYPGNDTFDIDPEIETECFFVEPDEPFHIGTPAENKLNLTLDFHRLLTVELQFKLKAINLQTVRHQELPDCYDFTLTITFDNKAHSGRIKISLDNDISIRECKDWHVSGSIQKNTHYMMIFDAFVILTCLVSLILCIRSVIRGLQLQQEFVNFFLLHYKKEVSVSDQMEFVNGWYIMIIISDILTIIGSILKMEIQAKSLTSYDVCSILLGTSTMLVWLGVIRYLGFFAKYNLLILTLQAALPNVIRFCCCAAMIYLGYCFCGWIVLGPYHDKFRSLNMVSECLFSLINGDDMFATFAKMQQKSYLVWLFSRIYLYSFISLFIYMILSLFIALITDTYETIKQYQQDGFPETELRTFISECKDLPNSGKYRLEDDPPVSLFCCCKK
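Test system: TRPML3-YFP stable HEK293 cells. Doses: single point at 3 µM. Incubation: dye loading 1 h 37 °C then 30 min ambient, 125 s read. Signal: Fluo-8 calcium dye fluorescence, ex 470-495, em 515-575 nm. Measure: percent activation from peak-to-basal fluorescence ratio, scaled between DMSO and carbachol.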
zfTRPN1 agonist = zebrafish TRPN1 channel agonists, primary screen, cell-based, HEK293, calcium fluorescence | transient receptor potential cation channel N1 (TRPN1/NompC), Danio rerio | HEK293 zebrafish TRPN1-YFP, Fluo-8 calcium fluorescence; 100% = response to 87 µM carbachol | activation, % at 3 µM | actives 0.18% (n = 220,000) | AID 1424, 2008;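 active = activation above its plate's cutoff, the mean activation of test wells on that plate plus 3 SD, cut at about 19% in these data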
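Material: zebrafish TRPN1-YFP in HEK293 cells. Doses: one dose of 3 µM, 0.3% DMSO. Incubation: dye 1 h 37 °C plus 30 min RT. Measured by: intracellular calcium fluorescence with Fluo-8.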
Hits are given with their value; ! = a repeat was not active. Most compounds without a hit are left out; they make up all but 1.2% or so of the library.

`CC1Nc2ncnc(N3CCc4ccccc4C3)c2N(Cc2ccccc2)C1=O` (centres undefined) gave CHO-K1 Ca ag inactive, CHO-K1 Ca antag inactive and CHO-K1 Ca PAM inactive.
Screening COc1ccccc1/C=C/CN1CCC(Oc2ccc(C(=O)N3CCCC3)cc2)CC1 returned CHO-K1 Ca ag inactive, CHO-K1 Ca antag 25.7 and CHO-K1 Ca PAM inactive.
CC(=NNC(=O)c1ccncc1)c1ccc2ccccc2c1O was read as CHO-K1 Ca ag 68.8, CHO-K1 Ca antag inactive and CHO-K1 Ca PAM inactive.
COc1ccc(-c2ccc(C(=O)NCc3ccncc3)c3occc23)c(C)c1 was read as CHO-K1 Ca ag inactive, CHO-K1 Ca antag 41.8 and CHO-K1 Ca PAM inactive.
Screening O=C(NCC(c1ccco1)N1CCN(c2ccccc2)CC1)C1CCCCC1 (centres undefined) returned CHO-K1 Ca ag inactive, CHO-K1 Ca antag inactive and CHO-K1 Ca PAM inactive.
COc1ccc(N2CCN(CC(=O)c3c[nH]c4ccccc34)CC2)cc1 was read as CHO-K1 Ca ag inactive, CHO-K1 Ca antag 24.1, CHO-K1 Ca PAM inactive, TRPML3 agonist inactive and zfTRPN1 agonist inactive.
Screening CCCNC(=O)C1(C)CCN(C(=O)c2cccc(C(F)(F)F)c2)C1 (centres undefined) returned CHO-K1 Ca ag inactive, CHO-K1 Ca antag inactive and CHO-K1 Ca PAM inactive.
For Fc1ccc(/C=C2\CCCC3=C2NC(=S)NC3c2ccc(F)cc2)cc1 (centres undefined) the results were TRPML3 agonist inactive and zfTRPN1 agonist inactive.
Screening COc1ccccc1C(=O)NCC(=O)N(C)Cc1nc2ccccc2c(=O)[nH]1 returned CHO-K1 Ca ag inactive, CHO-K1 Ca antag inactive and CHO-K1 Ca PAM inactive.
`COc1cccc(CN(C)C(=O)CC[C@H]2O[C@@H](n3ccc(=O)[nH]c3=O)[C@H](O)[C@@H]2O)c1` gave CHO-K1 Ca ag inactive, CHO-K1 Ca antag inactive and CHO-K1 Ca PAM inactive.
CCOc1nc(NCCC2=CCCCC2)nc(N2CCOCC2)n1 was read as CHO-K1 Ca ag inactive, CHO-K1 Ca antag inactive, CHO-K1 Ca PAM inactive, TRPML3 agonist inactive and zfTRPN1 agonist inactive.
For Cc1ccsc1C1C2=C(CC(C)(C)CC2=O)Nc2ncnn21 (centres undefined) the results were CHO-K1 Ca ag inactive, CHO-K1 Ca antag inactive, CHO-K1 Ca PAM inactive, TRPML3 agonist inactive and zfTRPN1 agonist inactive.
Screening CC1=C(c2ccccc2)C(O)(c2ccccc2)C(C)C1=O (centres undefined) returned CHO-K1 Ca ag inactive, CHO-K1 Ca antag inactive and CHO-K1 Ca PAM inactive.
`Cc1ccc(NC(=O)COC(=O)CN2C(=O)NC(C)(C)C2=O)cc1S(=O)(=O)N1CCOCC1` gave CHO-K1 Ca ag 19, CHO-K1 Ca antag inactive, CHO-K1 Ca PAM inactive, TRPML3 agonist inactive and zfTRPN1 agonist inactive.
COCCNC(=O)CN1C(=O)CSc2ccc(S(=O)(=O)N3CCOCC3)cc21 was read as CHO-K1 Ca ag inactive, CHO-K1 Ca antag inactive and CHO-K1 Ca PAM inactive.
Screening CCNc1nc(OC)nc(Oc2ccc(=O)n(-c3ccccc3)n2)n1 returned CHO-K1 Ca ag inactive, CHO-K1 Ca antag 24.4, CHO-K1 Ca PAM inactive, TRPML3 agonist inactive and zfTRPN1 agonist inactive.
`CC1(C(=O)NC2CCCCC2)CCC(=O)N1CCOc1ccccc1` (centres undefined) gave CHO-K1 Ca ag inactive, CHO-K1 Ca antag inactive and CHO-K1 Ca PAM inactive.
For CC(=O)C1=C(O)C(=O)N(c2ccc(O)cc2)C1c1ccc([N+](=O)[O-])cc1 (centres undefined) the results were CHO-K1 Ca ag inactive, CHO-K1 Ca antag inactive, CHO-K1 Ca PAM inactive, TRPML3 agonist inactive and zfTRPN1 agonist inactive.
CCOc1cc2c(cc1/C=C(/C#N)c1ccc(C(=O)O)cc1)OCO2 was read as CHO-K1 Ca ag 17.6, CHO-K1 Ca antag inactive, CHO-K1 Ca PAM inactive, TRPML3 agonist inactive and zfTRPN1 agonist inactive.
Screening Cc1nc2ccc(NC(=O)c3ccc4ccccc4n3)cc2s1 returned CHO-K1 Ca ag inactive, CHO-K1 Ca antag inactive, CHO-K1 Ca PAM inactive, TRPML3 agonist inactive and zfTRPN1 agonist inactive.
`COc1ccc(OC)c(/C=C2\NC(=O)NC2=O)c1` gave CHO-K1 Ca ag inactive, CHO-K1 Ca antag inactive and CHO-K1 Ca PAM inactive.
Screening O=C(/C=C/[C@H]1O[C@@H](n2ccc(=O)[nH]c2=O)[C@H](O)[C@@H]1O)NCCc1c[nH]c2ccccc12 returned CHO-K1 Ca ag inactive, CHO-K1 Ca antag inactive and CHO-K1 Ca PAM inactive.
Screening CCn1c(=O)c(C(=O)NNC(=O)c2cccc(Cl)c2)c(O)c2ccccc21 returned CHO-K1 Ca ag 22, CHO-K1 Ca antag inactive and CHO-K1 Ca PAM inactive.
`CCc1nnc(NS(=O)(=O)c2ccc(Nc3ccc4nonc4c3[N+](=O)[O-])cc2)s1` gave CHO-K1 Ca ag inactive, CHO-K1 Ca antag 29.4, CHO-K1 Ca PAM inactive, TRPML3 agonist inactive and zfTRPN1 agonist inactive.
For CC(C)Nc1nc(NCc2ccccc2)c2sccc2n1 the results were CHO-K1 Ca ag inactive, CHO-K1 Ca antag inactive and CHO-K1 Ca PAM inactive.
O=C(CCCn1c(SCc2ccccc2F)nc2ccccc2c1=O)NCC1CCCO1 (centres undefined) was read as CHO-K1 Ca ag 16.6, CHO-K1 Ca antag inactive, CHO-K1 Ca PAM inactive, TRPML3 agonist inactive and zfTRPN1 agonist inactive.
Screening O=C(NC1CCCCC1)Sc1ccc(Cl)cc1 returned CHO-K1 Ca ag inactive, CHO-K1 Ca antag 23.8, CHO-K1 Ca PAM inactive, TRPML3 agonist inactive and zfTRPN1 agonist inactive.
Screening COC(=O)C1=C(C)NC(C)=C([N+](=O)[O-])C1c1ccccc1C(F)(F)F (centres undefined) returned CHO-K1 Ca ag inactive, CHO-K1 Ca antag 34.8!, CHO-K1 Ca PAM inactive, TRPML3 agonist inactive and zfTRPN1 agonist inactive.
`CCN(CC)S(=O)(=O)c1cccc(NC(=O)/C=C/c2cccc([N+](=O)[O-])c2)c1` gave CHO-K1 Ca ag 15.6, CHO-K1 Ca antag inactive, CHO-K1 Ca PAM inactive, TRPML3 agonist inactive and zfTRPN1 agonist inactive.
For CCN(C1CCCCC1)S(=O)(=O)c1ccc(-n2cnnn2)c(C)c1 the results were CHO-K1 Ca ag inactive, CHO-K1 Ca antag inactive and CHO-K1 Ca PAM inactive.
CCc1nnc(NC(=O)C2CCCN2C(=O)Nc2ccccc2)s1 (centres undefined) was read as CHO-K1 Ca ag 20, CHO-K1 Ca antag inactive, CHO-K1 Ca PAM inactive, TRPML3 agonist inactive and zfTRPN1 agonist inactive.
Screening Cc1[nH]ccc(=O)c1OCc1c(Cl)cccc1Cl returned CHO-K1 Ca ag inactive, CHO-K1 Ca antag inactive, CHO-K1 Ca PAM inactive, TRPML3 agonist inactive and zfTRPN1 agonist inactive.
O=C(CC1CCCC1)NCCS(=O)(=O)N1CCN(c2ccccc2)CC1 was read as CHO-K1 Ca ag inactive, CHO-K1 Ca antag inactive and CHO-K1 Ca PAM inactive.
Screening OCCNc1nc(NCCC2=CCCCC2)nc(N2CCOCC2)n1 returned CHO-K1 Ca ag inactive, CHO-K1 Ca antag 24, CHO-K1 Ca PAM inactive, TRPML3 agonist inactive and zfTRPN1 agonist inactive.

From PubChem
